From ChEMBL document CHEMBL4371057, “Hydroxamic Acid Inhibitors Provide Cross-Species Inhibition of Plasmodium M1 and M17 Aminopeptidases” (J Med Chem, 2019)
pIC50, pKi: −log10 of the molar value. Active and inactive are the calls of the source. The rule behind the calls is not given here.

Tests used:
[1] = Selectivity ratio of Ki for Plasmodium falciparum C-terminal His6-tagged M1 aminopeptidase (195 to 1085 residues) expressed in Escherichia coli BL21(DE3) to Ki for Plasmodium vivax C-terminal His6-tagged M1 aminopeptidase (195 to 1097 residues) expressed in Escherichia coli BL21(DE3)
[2] = target: 72 kDa type IV collagenase (Homo sapiens, UniProt P08253); assay: Inhibition of MMP2 (unknown origin) preincubated for 1 hr followed by (QF)-24 substrate addition measured at 1 min time interval for 1 hr by fluorescence assay
Sequence of 72 kDa type IV collagenase (P08253 whole entry): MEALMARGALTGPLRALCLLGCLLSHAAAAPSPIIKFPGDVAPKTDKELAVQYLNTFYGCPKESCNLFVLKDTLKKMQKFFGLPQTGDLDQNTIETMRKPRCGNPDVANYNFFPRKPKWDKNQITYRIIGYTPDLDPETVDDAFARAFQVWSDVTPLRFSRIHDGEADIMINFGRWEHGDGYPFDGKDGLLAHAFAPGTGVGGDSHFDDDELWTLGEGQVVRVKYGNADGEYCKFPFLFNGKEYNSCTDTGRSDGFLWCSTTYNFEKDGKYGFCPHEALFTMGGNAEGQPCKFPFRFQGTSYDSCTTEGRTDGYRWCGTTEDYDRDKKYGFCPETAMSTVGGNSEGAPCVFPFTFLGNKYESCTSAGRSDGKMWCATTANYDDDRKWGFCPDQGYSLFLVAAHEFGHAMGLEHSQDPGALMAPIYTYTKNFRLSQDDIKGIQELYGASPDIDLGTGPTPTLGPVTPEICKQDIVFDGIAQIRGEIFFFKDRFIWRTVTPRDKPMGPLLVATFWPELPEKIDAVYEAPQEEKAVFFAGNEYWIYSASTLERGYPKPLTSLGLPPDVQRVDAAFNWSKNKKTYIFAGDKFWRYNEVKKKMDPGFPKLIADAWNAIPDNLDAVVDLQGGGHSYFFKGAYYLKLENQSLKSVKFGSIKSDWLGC

Plasmodium falciparum [3] = assay: Antimalarial activity against Plasmodium falciparum 3D7 after 72 hrs by DAPI staining-based confocal imaging analysis; format: functional, organism-based; conditions: 3D7, 72 h
In short: (§1)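 Exposed to a 16-point dose series (40 μM to 0.4 nM final, 0.4% DMSO) for 72 h at 37 °C in 90% N2/5% CO2/5% O2. DAPI-stained and imaged confocally. Two biological replicates, each with two technical repeats.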

[4] = Growth inhibition of HEK293 cells at 10 uM after 72 hrs by resazurin dye based assay relative to control; format: cell-based; conditions: human, read-out: GI
In short: (§2)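 HEK293 cells kept in DMEM with 10% FBS. Exposed to compounds for 72 h at 37 °C, 5% CO2, using the same dilution scheme as the parasite assay (top 40 μM). Medium then replaced with 44 μM resazurin, and fluorescence (530/595 nm) read after 5–6 h.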

[5] = Inhibition of Plasmodium falciparum C-terminal His6-tagged M1 aminopeptidase (195 to 1085 residues) expressed in Escherichia coli BL21(DE3) preincubated for 20 mins followed by L-leucine-7-amido-4-methylcoumarin addition by Morrison equation analysis
In short: (§3)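 Recombinant enzymes (Ni-NTA then size exclusion) were preincubated 20 min with inhibitor in 100 mM Tris-HCl pH 8.0, with 2 mM CoCl2 for Pf-M17 and 1 mM for Pv-M17. Leu-AMC substrate: 20 μM (Pf-M1), 40 μM (Pv-M1), 10 μM (both M17). Read at 37 °C, 355/460 nm, to steady-state velocity. Ki from a Morrison tight-binding fit; biological triplicate from three protein preparations.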

[6] = target: T1, Matrilysin (Homo sapiens) (UniProt P09237); assay: Inhibition of MMP7 (unknown origin) preincubated for 1 hr followed by (QF)-24 substrate addition measured at 1 min time interval for 1 hr by fluorescence assay
T1 sequence (whole entry): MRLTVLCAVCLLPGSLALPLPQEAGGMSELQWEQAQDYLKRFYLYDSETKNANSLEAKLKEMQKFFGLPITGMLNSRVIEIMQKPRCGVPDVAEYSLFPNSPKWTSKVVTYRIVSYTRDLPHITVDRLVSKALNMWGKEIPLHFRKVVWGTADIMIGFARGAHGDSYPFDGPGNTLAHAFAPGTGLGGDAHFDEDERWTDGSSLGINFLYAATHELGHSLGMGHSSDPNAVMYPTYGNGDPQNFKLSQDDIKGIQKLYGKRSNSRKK
In short: (§4)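 MMPs were activated with 1 mM 4-aminophenylmercuric acetate (50 mM HEPES, 150 mM NaCl, 5 mM CaCl2, pH 7.0, 1 h, rt). 1 μM QF24 was added at 37 °C and read at 320/405 nm every minute for 1 h. IC50 from a four-parameter Hill fit; three independent experiments.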

[7] = Inhibition of Plasmodium vivax C-terminal His6-tagged M17 aminopeptidase (203 to 621 residues) expressed in Escherichia coli BL21(DE3) preincubated for 20 mins followed by L-leucine-7-amido-4-methylcoumarin addition by Morrison equation analysis
In short: as §3

[8] = Growth inhibition of HEK293 cells at 40 uM after 72 hrs by resazurin dye based assay relative to control; format: cell-based; conditions: human, read-out: GI
In short: as §2

Aminopeptidase N = Aminopeptidase N (Homo sapiens, UniProt P15144); assay: Inhibition of human APN expressed in HEK293 cells preincubated for 10 mins followed by L-leucine-7-amido-4-methylcoumarin addition by fluorescence assay
Sequence of Aminopeptidase N (P15144 whole entry): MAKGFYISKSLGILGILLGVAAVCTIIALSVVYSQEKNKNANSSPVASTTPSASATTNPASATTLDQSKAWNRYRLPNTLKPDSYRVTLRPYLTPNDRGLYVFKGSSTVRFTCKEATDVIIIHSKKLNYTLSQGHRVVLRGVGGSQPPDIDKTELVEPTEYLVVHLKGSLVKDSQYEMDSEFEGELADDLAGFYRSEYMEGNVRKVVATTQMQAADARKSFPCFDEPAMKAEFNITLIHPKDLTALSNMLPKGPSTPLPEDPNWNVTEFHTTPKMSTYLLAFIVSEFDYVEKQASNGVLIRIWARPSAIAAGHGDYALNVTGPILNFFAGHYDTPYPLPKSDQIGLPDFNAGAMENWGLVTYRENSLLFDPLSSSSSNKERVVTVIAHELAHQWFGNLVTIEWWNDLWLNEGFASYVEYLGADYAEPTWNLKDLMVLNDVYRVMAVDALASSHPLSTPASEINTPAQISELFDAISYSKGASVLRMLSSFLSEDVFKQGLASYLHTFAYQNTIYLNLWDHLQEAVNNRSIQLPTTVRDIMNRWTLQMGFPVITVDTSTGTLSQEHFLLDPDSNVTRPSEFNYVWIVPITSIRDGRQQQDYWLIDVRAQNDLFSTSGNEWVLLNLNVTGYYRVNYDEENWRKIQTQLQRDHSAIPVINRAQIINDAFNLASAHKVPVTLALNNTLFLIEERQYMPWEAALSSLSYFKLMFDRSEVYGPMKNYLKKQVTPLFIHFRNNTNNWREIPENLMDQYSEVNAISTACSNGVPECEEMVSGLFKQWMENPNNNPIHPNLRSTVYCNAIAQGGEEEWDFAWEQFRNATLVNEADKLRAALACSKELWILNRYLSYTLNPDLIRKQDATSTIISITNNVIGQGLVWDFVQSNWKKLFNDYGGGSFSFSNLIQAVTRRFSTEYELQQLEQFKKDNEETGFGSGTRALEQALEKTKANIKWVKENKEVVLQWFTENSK

[9] = target: Matrix metalloproteinase-9 (Homo sapiens, UniProt P14780); assay: Inhibition of MMP9 (unknown origin) preincubated for 1 hr followed by (QF)-24 substrate addition measured at 1 min time interval for 1 hr by fluorescence assay
Sequence of Matrix metalloproteinase-9 (P14780 whole entry): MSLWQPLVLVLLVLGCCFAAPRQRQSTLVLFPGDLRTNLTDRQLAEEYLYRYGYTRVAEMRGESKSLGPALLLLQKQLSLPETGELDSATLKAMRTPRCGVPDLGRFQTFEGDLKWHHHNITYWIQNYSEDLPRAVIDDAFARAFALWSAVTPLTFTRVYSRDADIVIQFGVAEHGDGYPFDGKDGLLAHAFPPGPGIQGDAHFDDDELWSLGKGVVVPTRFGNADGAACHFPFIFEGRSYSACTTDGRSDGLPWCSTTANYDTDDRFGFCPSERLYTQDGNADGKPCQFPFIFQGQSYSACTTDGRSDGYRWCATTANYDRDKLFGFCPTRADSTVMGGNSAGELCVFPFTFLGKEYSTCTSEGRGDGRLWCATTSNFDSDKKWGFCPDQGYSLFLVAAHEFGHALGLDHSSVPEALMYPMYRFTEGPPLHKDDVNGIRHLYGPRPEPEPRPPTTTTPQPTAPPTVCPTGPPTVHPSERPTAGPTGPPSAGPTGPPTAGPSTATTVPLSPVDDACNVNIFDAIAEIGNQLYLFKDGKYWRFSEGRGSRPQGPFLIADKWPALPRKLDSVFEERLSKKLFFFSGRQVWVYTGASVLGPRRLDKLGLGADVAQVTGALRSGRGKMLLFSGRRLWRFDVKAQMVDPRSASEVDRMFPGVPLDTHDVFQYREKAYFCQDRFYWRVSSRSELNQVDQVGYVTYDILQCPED

[10] = Selectivity index, ratio of CC50 for HEK293 cells to IC50 for Plasmodium falciparum 3D7; format: toxicity; conditions: human, read-out: Ratio CC50/IC50
[11] = tested on: Insulin-regulated aminopeptidase (Homo sapiens); assay: Inhibition of human IRAP at <200 uM preincubated for 10 mins followed by L-leucine-7-amido-4-methylcoumarin addition by fluorescence assay
[12] = Cytotoxicity against HEK293 cells after 72 hrs by resazurin dye based assay; format: cell-based; conditions: human
In short: as §2

[13] = target: Neutrophil collagenase (Homo sapiens) (UniProt P22894); assay: Inhibition of MMP8 (unknown origin) preincubated for 1 hr followed by (QF)-24 substrate addition measured at 1 min time interval for 1 hr by fluorescence assay
Sequence of Neutrophil collagenase (Homo sapiens) (P22894 101-467 limits assumed): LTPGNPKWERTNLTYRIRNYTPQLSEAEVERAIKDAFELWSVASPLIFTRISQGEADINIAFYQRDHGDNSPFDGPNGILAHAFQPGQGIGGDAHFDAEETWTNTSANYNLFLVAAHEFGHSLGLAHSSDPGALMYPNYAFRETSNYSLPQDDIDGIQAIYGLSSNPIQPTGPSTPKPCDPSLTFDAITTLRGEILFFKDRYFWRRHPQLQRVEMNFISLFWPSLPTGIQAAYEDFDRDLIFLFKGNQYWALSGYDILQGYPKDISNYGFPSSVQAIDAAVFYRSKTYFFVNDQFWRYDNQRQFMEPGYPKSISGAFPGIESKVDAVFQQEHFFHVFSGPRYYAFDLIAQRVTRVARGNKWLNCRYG
In short: as §4

Plasmodium falciparum [14] = assay: Antimalarial activity against Plasmodium falciparum Dd2 after 72 hrs by DAPI staining-based confocal imaging analysis; format: functional, organism-based; conditions: Plasmodium falciparum, Dd2, 72 h; read-out: IC50
In short: as §1

[15] = Inhibition of Plasmodium falciparum C-terminal His6-tagged M17 aminopeptidase (85 to 605 residues) expressed in Escherichia coli BL21(DE3) preincubated for 20 mins followed by L-leucine-7-amido-4-methylcoumarin addition by Morrison equation analysis
In short: as §3

[16] = Inhibition of Plasmodium vivax C-terminal His6-tagged M1 aminopeptidase (195 to 1097 residues) expressed in Escherichia coli BL21(DE3) preincubated for 20 mins followed by L-leucine-7-amido-4-methylcoumarin addition by Morrison equation analysis
In short: as §3

Plasmodium falciparum [17] = assay: (§5) Reversible inhibition of Plasmodium falciparum C-terminal His6-tagged M17 aminopeptidase (85 to 605 residues) expressed in Escherichia coli BL21(DE3) assessed as enzyme activity recovery at 150 uM preincubated followed by compound washout for 5 hrs and subsequent L-leucine-7-amido-4-methylcoumarin substrate addition by fluorescence assay
In short: (§6)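 Pf-M17 (20 μM) was incubated overnight at 4 °C with 150 μM compound, 150 μM bestatin, 2 mM EDTA, or buffer (50 mM HEPES pH 8, 300 mM NaCl). It was then washed by repeated 10-fold concentration/dilution for up to 7 h, incubated 10 min in 1 mM MnCl2, 100 mM Tris pH 8.0, given 25 μM Leu-AMC (final), and fluorescence followed for 30 min.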

Plasmodium falciparum [18] = assay: as §5, with “for 7” for “for 5”, “assay relative to control” for “assay”; set-up: scale not given: the % may be the effect or the level left
In short: as §6

| Ratio Ki [1] | pIC50 [2] | pIC50 (Plasmodium falciparum [3]) | inhibition [6] | pKi (Aminopeptidase N) | pIC50 [9] | inhibition [11] | inhibition [13] | pIC50 (Plasmodium falciparum [14]) | inhibition (Plasmodium falciparum [17]) | Activity (Plasmodium falciparum [18]) [%] | SMILES | inhibition at 72 h, 10 µM [4] [%] | pKi [5] | pKi [7] | inhibition at 72 h, 40 µM [8] [%] | selectivity ratio [10] | CC50 at 72 h [12] [µM] | pKi [15] | pKi [16] |
| --- | --- | --- | --- | --- | --- | --- | --- | --- | --- | --- | --- | --- | --- | --- | --- | --- | --- | --- | --- |
| 42.1 | 4.77 | 7.84 | Active | 6.52 | < 3.00 | inactive | Active | 7.86 | – | – | CC(C)(C)CC(=O)NC(C(=O)NO)c1ccc(-c2cc(F)c(F)c(F)c2)cc1 (centres undefined) | 4.8 | 6.57 | 8.44 | 98.4 | ≥ 1370 | ≥ 20 | 7.00 | 8.19 |
| 1.1 | – | 6.45 | – | – | – | – | – | 6.50 | Active | 20 | O=C(NO)C(NC(=O)C12CC3CC(CC(C3)C1)C2)c1ccc(-c2cc(F)c(F)c(F)c2)cc1 (centres undefined) | 2.1 | 6.86 | 7.73 | 42.9 | ≥ 56 | – | 7.54 | 6.91 |
